MrgX1 PAM – allosterically activates human MrgX1 receptor signaling; MrgX1-HEK293, Fluo-4 calcium flux, FDSS; hits give high values; AID 588675; 310,000 tested, 0.63% active; B-score at 10 µM;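 active = plate-corrected calcium response at least 3 library SD above typical, normal starting fluorescence, not activating the receptor alone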;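 also: compound read alongside a low EC10 to EC30 dose of BAM8-22 agonist; peak minus trough fluorescence over baseline measured at the second addition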
Target sequence (Q96LB2 whole entry, looked up): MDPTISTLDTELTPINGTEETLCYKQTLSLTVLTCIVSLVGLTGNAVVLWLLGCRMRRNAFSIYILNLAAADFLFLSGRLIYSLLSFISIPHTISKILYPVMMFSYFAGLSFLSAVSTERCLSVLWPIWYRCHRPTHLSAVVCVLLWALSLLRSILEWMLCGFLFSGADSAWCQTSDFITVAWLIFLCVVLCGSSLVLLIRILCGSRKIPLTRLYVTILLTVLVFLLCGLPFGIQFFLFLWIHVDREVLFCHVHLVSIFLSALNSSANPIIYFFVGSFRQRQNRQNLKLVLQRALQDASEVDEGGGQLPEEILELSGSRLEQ
MrgX1 agonist – human MrgX1 receptor agonism, primary screen; Q96LB2; MrgX1-HEK293 cells, Fluo-4 calcium fluorescence, agonist mode; hits give high values; B-score at 10 µM; 310,000 tested, 0.44% active; AID 588627;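 active = calcium response B-score plate-corrected fluorescence ratio at least 3 library SD, with starting fluorescence B-score inside 5 SD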
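Test system: HEK293 cells stably expressing human MrgX1 receptor; Input: fifteen thousand cells per well; Dosing: compound delivered in addition one of three; Schedule: overnight seeding, then 1 h dark dye loading; Technique: Fluo-4 NW calcium fluorescence; Measure: B-scored fluorescence response ratio; Controls: positive and negative controls per plate.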
RGS4 inh – human RGS4 inhibition | P49798 | HEK293 M3R/RGS4 inducible, Fluo-4 calcium flux; hits give high values; triggered by carbachol at its EC20 | B-score at 10 µM | 310,000 tested, 0.45% active | AID 463165;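 active = B-score, a plate-corrected calcium signal, over three deviations above library mean, with baseline fluorescence within five deviations of library mean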;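 also: RGS4 expression induced by doxycycline in cells with stable M3 receptor; B-score is computed from the integrated fluorescence ratio over baseline after carbachol; higher B-score means a larger calcium signal and so more RGS4 inhibition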
Target sequence (P49798 whole entry, looked up): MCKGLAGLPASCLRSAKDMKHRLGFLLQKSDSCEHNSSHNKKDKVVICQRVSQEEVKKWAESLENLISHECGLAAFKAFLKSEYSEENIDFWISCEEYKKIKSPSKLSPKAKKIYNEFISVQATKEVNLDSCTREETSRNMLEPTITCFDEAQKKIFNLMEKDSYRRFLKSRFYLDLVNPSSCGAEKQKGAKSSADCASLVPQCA
MrgX1 antag – blocks BAM8-22 activation of human MrgX1 receptor. Q96LB2. 310,000 tested, 1.3% active. MRGX1-HEK293 calcium flux, Fluo-4, BAM8-22 antagonism; hits give low values. B-score at 10 µM;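 active = calcium-response B-score plate-corrected more than 3 library SD below zero, starting fluorescence within 5 deviations, no agonist response on first addition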;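 also: peak minus trough fluorescence over baseline after final BAM8-22 challenge near maximal dose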
RGS4 act – potentiators or activators of RGS4; B-score at 10 µM; 310,000 tested, 0.92% active; HEK293 M3R/inducible RGS4, carbachol calcium flux Fluo4; hits give low values;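 active = B-score of the integrated calcium signal more than 4 SD below the library mean, with starting fluorescence not abnormally high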;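 also: negative B-score means reduced calcium response which marks RGS4 activation or potentiation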
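Test system: HEK293 cells with stable M3R and inducible RGS4; also added: carbachol at ECmax as muscarinic agonist stimulus; schedule: dye loading 30 min 37 °C, buffer rest 30 min RT; technique: kinetic calcium fluorescence imaging with Fluo4-AM dye, 2 µM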
MrgX1 ant reconf – human MrgX1 receptor antagonism, re-confirmation screen. shares compounds with MrgX1 antag. MrgX1-HEK293, BAM8-22 calcium flux, Fluo-4; hits give low values. remaining BAM8-22 calcium response % of control (hits give low values), % at 10 µM. 2,300 tested, 19% active. AID 602420;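 active = remaining agonist calcium response no higher than 100% minus 3 SD of agonist-only control wells, with starting fluorescence near control levels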;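 also: agonist BAM8-22 given at a near maximal EC90 to ECmax level; peak minus minimum fluorescence divided by baseline after agonist addition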
HEK293 Ca flux – MrgX1 antagonist counter-screen hit in parental HEK293 cells. 4,000 tested, 2% active. Fluo-4 calcium fluorescence, FDSS. fluorescence ratio F(max-min)/F0 at 10 µM. AID 624111. shares compounds with MrgX1 antag;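 active = duplicate-averaged calcium fluorescence ratio at least three times the standard deviation of buffer wells, a nonspecific response in parental cells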
HEK293 Ca counter – counter-screen for MrgX1 allosteric activators: effect in parental HEK293 cells; shares compounds with MrgX1 antag; parental HEK293 calcium flux, Fluo-4 fluorescence ratio; hits give high values; fluorescence ratio F(max-min)/F0 at 10 µM; 4,000 tested, 0.4% active; AID 624114;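 active = calcium fluorescence ratio, averaged over duplicates, at least 3 SD of the buffer-well ratio, meaning a nonspecific response in receptor-free cells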;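 also: untransfected parental HEK293 lacking MrgX1 used as counterscreen for MrgX1 allosteric activators; fluorescence change taken during the second addition on a kinetic imager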
HEK293 Ca cntr2 – counter-screen for MrgX1 activators: effect in parental HEK293 cells | Fluo-4 calcium fluorescence (FDSS); hits give high values | 4,000 tested, 8.7% active | fluorescence ratio F(max-min)/F0 at 10 µM | shares compounds with MrgX1 antag | AID 624115;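 active = calcium fluorescence ratio at least three times the spread of buffer wells, meaning a non-specific response in parental cells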
Numbers without * were called inactive; i = inactive; / = not tested or not shown. Most compounds without a hit are left out; they make up all but 3.5% or so of the library.

SMILES	MrgX1 PAM	MrgX1 agonist	RGS4 inh	MrgX1 antag	RGS4 act	MrgX1 ant reconf	HEK293 Ca flux	HEK293 Ca counter	HEK293 Ca cntr2
Cc1ccc(NC(=O)Nc2nnc(-c3ccncc3)s2)cc1C	i	i	i	-6.1*	i	64%*	i	i	i
Cc1ccc(S(=O)(=O)NCC(=O)NC2CC2)cc1	i	i	i	i	i	/	/	/	/
COc1ccc(C2CC(C(F)(F)F)n3nc(C(=O)O)c(Cl)c3N2)cc1OC (stereo not given)	i	i	i	-4.5*	i	i	i	i	i
CCC1CCCCN1C(=O)c1ccc(OC)c(OC2CCN(C(C)C)CC2)c1 (stereo not given)	i	i	i	i	i	/	/	/	/
COc1ccc(C(=O)c2cn[nH]c2-c2cc(C)ccc2O)cc1	i	i	i	-4.5*	i	i	i	i	i
Cc1cc(NC(=O)c2cccnc2)ccc1Br	i	i	i	-7.5*	i	i	i	i	i
CCOc1cc(-c2c(C#N)c(N)nc3c2CCCC3C)ccc1O (stereo not given)	i	i	i	-4.7*	i	i	i	i	i
O=C(Nc1cccnc1)C1CCN(S(=O)(=O)c2ccc(Cl)cc2)CC1	i	i	i	-7.9*	i	i	i	i	i
Cc1c(C(=O)N2CCN(c3ncccn3)CC2)sc2nc3n(c(=O)c12)CCCC3	i	i	i	-7.4*	i	i	i	i	i
COc1ccccc1N1CCSC1C(N)=O (stereo not given)	i	i	i	-7.1*	i	i	i	i	i
O=C(CCNC(=O)c1ccccc1Cl)Nc1nc(-c2ccc(F)cc2)cs1	i	i	i	-5.5*	i	i	i	i	i
CC(C)(CNc1ccc(C(F)(F)F)cc1[N+](=O)[O-])N1CCOCC1	i	i	i	i	i	/	/	/	/
CC(C)(C)CC(=O)Nc1cc2c3c(c1)CCC(=O)N3CCC2	i	i	i	-4.9*	i	i	i	i	i
O=C(CN1C(=O)C2C3c4ccccc4C(c4ccccc43)C2C1=O)N1CCOCC1 (stereo not given)	i	i	i	-5.2*	i	i	i	i	i
O=S1(=O)CC(O)C(Nc2ccccc2Cl)C1 (stereo not given)	i	i	i	-7.9*	i	i	i	i	i
O=C(O)c1ccc2nc(-c3ccccc3)c(-c3ccccc3)nc2c1	i	i	i	i	i	/	/	/	/
COC(=O)COc1ccc(C(=O)Cn2c(NCCCO)nc3ccccc32)cc1	i	i	i	i	i	/	/	/	/
CCC(=O)N(Cc1cc2cccc(C)c2[nH]c1=O)c1ccccc1OC	i	i	i	-5.3*	i	i	i	i	i
Cc1cc(C)c(NC(=S)N(CCCN2CCOCC2)Cc2cccnc2)c(C)c1	i	i	i	i	i	/	/	/	/
COc1ccccc1CNC(=O)COc1cc2c(c3oc(=O)cc(C)c13)CCC(C)(C)O2	i	i	i	-7.6*	i	62%*	i	i	i
CCSc1nnc(NC(=O)C(CC)Oc2ccccc2)s1 (stereo not given)	i	i	i	-6.6*	i	i	i	i	i
Cn1cccc1C(=O)NC1CCCCC1	i	i	i	i	i	/	/	/	/
O=C(Oc1ccc2ccc(O)cc2c1)c1ccccc1Cl	i	i	i	i	i	/	/	/	/
